# Screens as filed in PubChem BioAssay.
# An excerpt weighted towards active compounds, which were near 1.6% of everything screened.
# PAD4 inh: inhibitors of human PAD4 | inhibition, % at 6.36 µM | Q9UM07 | 330,000 compounds, 0.41% hits | recombinant PAD4, RCA probe fluorescence polarization | AID 485272;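 active means percent inhibition above a cutoff equal to the mean of all tested compounds plus 3 SD, cut at about 15% in these data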;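 further: 0% = PAD4 with RCA probe and DMSO and 100% = probe without PAD4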
# TDP2 absorb: TDP2 (human) inhibition, absorbance primary screen; 370,000 compounds, 0.34% hits; recombinant TDP2, T5PNP hydrolysis, p-nitrophenol absorbance 415 nm; inhibition, % at 12.8 µM;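 active means inhibition above the mean of all tested compounds plus 3 SD, set per campaign, cut at about 25% in these data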;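 further: 0% = DMSO with enzyme and 100% = buffer with substrate but no TDP2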
# Target sequence (O95551 whole entry, looked up): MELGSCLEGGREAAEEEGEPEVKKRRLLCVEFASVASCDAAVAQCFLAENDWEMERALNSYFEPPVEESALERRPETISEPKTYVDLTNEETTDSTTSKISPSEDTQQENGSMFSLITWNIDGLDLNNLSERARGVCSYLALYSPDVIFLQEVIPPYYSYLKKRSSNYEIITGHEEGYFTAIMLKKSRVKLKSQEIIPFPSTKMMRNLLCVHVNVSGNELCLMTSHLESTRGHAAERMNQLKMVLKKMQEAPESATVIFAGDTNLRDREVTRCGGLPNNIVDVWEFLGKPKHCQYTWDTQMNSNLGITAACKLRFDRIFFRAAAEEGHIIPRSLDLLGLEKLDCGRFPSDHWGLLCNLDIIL
#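 Test system: Human TDP2 enzyme | Reagent: 5 mM T5PNP | Compound dosing: 12.8 µM single point, 1% DMSO | Incubation: Enzyme reaction with compound for 2 h at 37 °C | Technique: p-Nitrophenol epi absorbance | Read-out: % inhibition relative to enzyme-containing and enzyme-free wells | Benchmarks: High control without enzyme, low control DMSO plus TDP2 | Replicates: Singlicate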
# Apaf1 inhib: inhibitors of human Apaf-1 apoptosome; O14727; reconstituted apoptosome caspase-3 activity, DEVD-Rh110 fluorescence; inhibition, % at 20 µM; 330,000 compounds, 0.71% hits; active means inhibition of at least 40% at 20 µM;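 further: plate controls were DMSO wells for no effect and DEVD-CHO caspase inhibitor wells for full effect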
#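 Material: reconstituted apoptosome with Apaf-1, cytochrome c, caspase-9, procaspase-3, dATP / Buffer or medium: pH 7.5 Hepes buffer with CHAPS, BSA, DTT / Also added: cytochrome c with DEVD-Rh110 / Schedule: compound with Apaf-1, dATP, procaspase-3 30 min, then 50 min reaction, room temperature / Technique: rhodamine 110 fluorescence at Ex 480/Em 540 nm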
# GSTO1 inh: counter-screen for RBBP9 inhibitors: inhibitors of human GSTO1 | P78417 | inhibition, % at 5.96 µM | recombinant GSTO1, activity-based probe fluorescence polarization | 300,000 compounds, 1.1% hits | AID 1974;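 active means inhibition above the campaign mean inhibition plus 3 SD, cut at about 35% in these data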;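 further: 0% = GSTO1-1 with DMSO and 100% = wells lacking GSTO1-1 enzyme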
# Target sequence (P78417 whole entry, looked up): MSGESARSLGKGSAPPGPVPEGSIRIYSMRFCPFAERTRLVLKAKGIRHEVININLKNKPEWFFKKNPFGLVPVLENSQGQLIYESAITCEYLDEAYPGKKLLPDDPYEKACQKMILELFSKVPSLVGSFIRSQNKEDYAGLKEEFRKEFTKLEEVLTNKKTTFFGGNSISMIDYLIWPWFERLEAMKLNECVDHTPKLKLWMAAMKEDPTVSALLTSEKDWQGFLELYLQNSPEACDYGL
# UBC9 SUMO inh: inhibitors of human SUMOylation (UBC9) | HTRF SUMOylation assay, SAE1/SAE2 + UBC9, in vitro | inhibition, % at 35 µM | 290,000 compounds, 0.36% hits | AID 2006; in the data active means inhibition above about 50%, passing the limit was not always enough
# JMJD2C inh: blocks human GASC-1 demethylase activity; 330,000 compounds, 0.069% hits; AID 2099; inhibition, % at 2.35 µM; Q9H3R0; GST-JMJD2C(1-420) H3K9me3 demethylation, DELFIA europium;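 active means more than half of a compound's replicate wells show inhibition beyond 50%, single wells judged on their own value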;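 further: signal counts dimethyl H3K9 product captured on neutravidin plate; 0% = median of DMSO wells and 100% = 0.3 times that DMSO median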
# PAD4 confirm: PAD4 (human) inhibition, confirmed; shares compounds with PAD4 inh; 1,200 compounds, 28% hits; recombinant PAD4, RCA probe fluorescence polarization; inhibition, % at 6.36 µM;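 active means mean inhibition across replicates above the hit cutoff set by the earlier primary screen, cut at about 15% in these data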;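 further: inhibitors block active-site labeling by the probe so polarization falls; 0% = PAD4 with probe and DMSO and 100% = probe without PAD4 enzyme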
# The depositor's hits bear a star; . = no result shown.
SMILES,PAD4 inh,TDP2 absorb,Apaf1 inhib,GSTO1 inh,UBC9 SUMO inh,JMJD2C inh,PAD4 confirm
CCOC(=O)NC(=O)/C(C#N)=C\Nc1sccc1C(=O)OC,35*,-4,2,4,17,13,4
CC(=O)Nc1ccc(/C=C/COC(C)=O)cc1C,.,3,.,.,.,.,.
O=C(Nc1ccccn1)C(=O)N1CCCCC1,36*,-6,-1,-1,0,27,-2
CCCCC1OC23CCCCC2C(C#N)(C#N)C1(C#N)C(=N)O3 (stereo not drawn),25*,2,3,7,-6,2,17*
COc1ccc(C2CC(=O)Oc3c(C(CCN4CCCCC4)c4ccc(N(C)C)cc4)c(OC)cc(OC)c32)cc1 (stereo not drawn),0,5,23,2,-2,-3,.
CCOC(=O)C1(Cc2ccccc2)CCN(Cc2ccc(C)cc2)CC1,.,10,.,.,.,.,.
Cc1ccccc1-n1sc2cc(F)ccc2c1=O,21*,13,1,9,9,5,28*
O=C(Cn1nnc(-c2ccc(N3CCOCC3)cc2)n1)c1cccc(F)c1,.,-6,.,.,.,.,.
C=CCNC(=O)C(=O)NCC1CCCN1S(=O)(=O)c1cccs1 (stereo not drawn),27*,8,5,5,.,0,10
CCCCN(C)CCCNC(=O)Cn1cc2c(n1)-c1c(oc(C(=O)N3CCCC3)c1C)CC2,.,2,.,.,.,.,.
Cc1ccccc1CN1CCCCC(NC(=O)Cc2cccs2)C1=O (stereo not drawn),.,0,.,.,.,.,.
O=C(NC(=S)NC1CCN(Cc2ccccc2)CC1)c1ccc(F)cc1,33*,4,8,-7,0,-22,37*
N=C(N)SCP(=O)(c1ccccc1)c1ccccc1,17*,-6,-17,-7,13,13,15*
Nc1cc(Cl)ccc1N1CCCCC1,-1,2,-2,0,4,-3,.
O=c1c2ccccc2sn1-c1ccccc1,36*,4,3,-5,5,-6,41*
COc1ccccc1Oc1c(C)oc2c(CN3CCOCC3)c(O)ccc2c1=O,2,2,-7,-5,29,-14,.
Cn1c(SCC(=O)Nc2ccc(Br)cn2)nnc1C1CC1,156*,-8,3,4,9,5,23*
CN1CCN(c2nc3nonc3nc2N2CCN(C)CC2)CC1,21*,-7,6,12,22,5,6
COC(=O)C[C@@H]1CC[C@H]2[C@@H](COc3ccc(NC(=O)c4ccc(C(F)(F)F)cc4)cc3C(=O)N2C)O1,.,-3,.,.,.,.,.
Cc1ccc(C2=Nc3ccccc3SC(c3cccc([N+](=O)[O-])c3)C2)cc1 (stereo not drawn),18*,-9,15,6,-2,1,-6
Cc1ccnc(NC(=O)c2cc3cc(F)ccc3s2)c1,17*,-5,14,-8,-8,9,25*
CCN(CC)c1ccc2c(c1)oc(=O)c1c(Cl)cc(=O)oc12,26*,.,0,25,8,0,19*
Cc1ccc(C2=NN=C(NC(=O)CSc3nnc4c5ccccc5n(C)c4n3)SC2)cc1,23*,.,39,0,-42,-9,37*
O=C(Oc1ccc(-c2cnc3ccccc3n2)cc1)c1ccc(Br)o1,39*,7,-3,5,12,10,27*
COC(=O)[C@]12C[C@H](CC(=O)NCCc3ccccc3OC)C(=O)N(CCc3ccc(OC)c(OC)c3)C1=C[C@H](C1CCCC1)O[C@@H]2C,.,-4,.,.,.,.,.
SMILES,PAD4 inh,TDP2 absorb,Apaf1 inhib,GSTO1 inh,UBC9 SUMO inh,JMJD2C inh,PAD4 confirm
CCCCCC(=O)NC1CCCCN(Cc2ccc(C)cc2)C1=O (stereo not drawn),.,0,.,.,.,.,.
COC(=O)c1ccccc1NC(=O)CSc1nc(O)c(-c2ccccc2)c(=O)[nH]1,17*,10,-17,2,4,0,17*
O=C1/C(=C\c2ccc([N+](=O)[O-])cc2)CCc2ccccc21,1,-9,-4,4,4,2,.
CCOC(=O)/C(C#N)=C/C=C1\C=Cc2ccccc2N1CC,87*,-3,15,-24,21,10,19*
Cc1sc(NC(=O)c2ccccc2)c(C(c2ccc(Cl)cc2)N2CCN(CCO)CC2)c1C (stereo not drawn),17*,-7,21,4,3,-3,-1
Cc1ccc(N(CCC(=O)O)S(=O)(=O)c2ccc(C)cc2)cc1,3,3,7,4,-2,-4,.
O=C(Nc1ccccc1O)c1cc(S(=O)(=O)N2CCOCC2)ccc1Cl,4,.,-7,0,-2,-5,.
CC(C)OC(=O)CSc1nnc(-c2cnccn2)n1Cc1ccco1,3,2,-3,0,14,-3,.
O=C(CSc1nnc(Cc2cccs2)n1-c1ccc(Cl)cc1)Nc1ccc(OCc2ccccc2)cc1,.,1,.,.,.,.,.
Cc1ccc(-c2cc(C(=O)NN=Cc3ccc(-c4ccccc4)cc3)[nH]n2)cc1,.,-5,.,.,.,.,.
O=C(O)CCC(=O)c1ccc(-c2ccccc2)cc1,172*,1,12,-1,-18,-15,16*
CN(Cc1ccccc1)S(=O)(=O)c1cccc(C(=O)OCc2cccc([N+](=O)[O-])c2)c1,.,5,.,.,.,.,.
O=S1(=O)c2ccc(N3CCCC3)cc2Oc2ccccc2CN1Cc1cn(Cc2cccc(C(F)(F)F)c2)nn1,.,-13,.,.,.,.,.
CCCCOCCCNC(=O)C[C@H]1C[C@@]2(C(=O)OC)C(=C[C@H](C(C)(C)C)O[C@@H]2C)N(Cc2ccco2)C1=O,.,1,.,.,.,.,.
Cn1nnnc1Sc1ncnc2scc(-c3cc4ccccc4o3)c12,16*,3,7,.,.,-5,13
CCCCCCCCOc1ccc(C2OC34CCCCC3C(C#N)(C#N)C2(C#N)C(=N)O4)cc1 (stereo not drawn),16*,.,8,14,27,1,9
CCCCOc1ccccc1NC(=O)CC1Nc2ccccc2NC1=O (stereo not drawn),23*,-13,-7,-11,-3,6,-4
c1ccc(Nc2cccc3c(Nc4ccccc4)cccc23)cc1,-2,4,-25,-5,13,0,.
N#Cc1cccc(NS(=O)(=O)c2ccccc2Cl)c1,22*,3,-1,.,.,.,1
O=C(c1ccc(Cl)c(S(=O)(=O)N2CCOCC2)c1)N1CCCC1,16*,-16,6,3,13,2,1
COc1cccc(/C=C2/CN(C)CC3=C2OC(N)=C(C#N)C3c2cccc(OC)c2)c1 (stereo not drawn),61*,-4,19,12,8,-15,13
Cc1ccc(Cn2cc(CN3[C@@H](CC(C)C)COc4cccc(F)c4S3(=O)=O)nn2)cc1,.,7,.,.,.,.,.
